Experimental data published in PubChem BioAssay.
Calls of active or inactive are those of the source.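 How the source made its calls, unless noted: active means viability loss from added drug above about 55%, and viability with drug at most 40%, in both replicates (limit read from the data, passing the limit was not always enough); inconclusive means both conditions met in only one replicate; inactive means neither replicate meets both conditions.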

Assays:
[1] = reducers of endogenous Her2 protein level, primary screen, SKBR3 breast tumor cells, AlphaScreen, ATP viability (AID 461;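 active means Her2 level under about 52% in both replicate screens, with viability over 70% of control, limit read from the data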;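 on Her2 level: lower value means less Her2 protein in the cells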;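 on viability: percent of carrier control wells set as 100% viability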); conditions: 18-24 h, measured here: SKBR3 viability, ATP luminescence, at 10 µM
[2] = molecular target: Receptor tyrosine-protein kinase erbB-2 (Homo sapiens) (UniProt P04626); assay: as above; conditions: 18-24 h, at 10 µM, stronger effect = lower value
Chain of Receptor tyrosine-protein kinase erbB-2 (Homo sapiens) (P04626 whole entry, looked up): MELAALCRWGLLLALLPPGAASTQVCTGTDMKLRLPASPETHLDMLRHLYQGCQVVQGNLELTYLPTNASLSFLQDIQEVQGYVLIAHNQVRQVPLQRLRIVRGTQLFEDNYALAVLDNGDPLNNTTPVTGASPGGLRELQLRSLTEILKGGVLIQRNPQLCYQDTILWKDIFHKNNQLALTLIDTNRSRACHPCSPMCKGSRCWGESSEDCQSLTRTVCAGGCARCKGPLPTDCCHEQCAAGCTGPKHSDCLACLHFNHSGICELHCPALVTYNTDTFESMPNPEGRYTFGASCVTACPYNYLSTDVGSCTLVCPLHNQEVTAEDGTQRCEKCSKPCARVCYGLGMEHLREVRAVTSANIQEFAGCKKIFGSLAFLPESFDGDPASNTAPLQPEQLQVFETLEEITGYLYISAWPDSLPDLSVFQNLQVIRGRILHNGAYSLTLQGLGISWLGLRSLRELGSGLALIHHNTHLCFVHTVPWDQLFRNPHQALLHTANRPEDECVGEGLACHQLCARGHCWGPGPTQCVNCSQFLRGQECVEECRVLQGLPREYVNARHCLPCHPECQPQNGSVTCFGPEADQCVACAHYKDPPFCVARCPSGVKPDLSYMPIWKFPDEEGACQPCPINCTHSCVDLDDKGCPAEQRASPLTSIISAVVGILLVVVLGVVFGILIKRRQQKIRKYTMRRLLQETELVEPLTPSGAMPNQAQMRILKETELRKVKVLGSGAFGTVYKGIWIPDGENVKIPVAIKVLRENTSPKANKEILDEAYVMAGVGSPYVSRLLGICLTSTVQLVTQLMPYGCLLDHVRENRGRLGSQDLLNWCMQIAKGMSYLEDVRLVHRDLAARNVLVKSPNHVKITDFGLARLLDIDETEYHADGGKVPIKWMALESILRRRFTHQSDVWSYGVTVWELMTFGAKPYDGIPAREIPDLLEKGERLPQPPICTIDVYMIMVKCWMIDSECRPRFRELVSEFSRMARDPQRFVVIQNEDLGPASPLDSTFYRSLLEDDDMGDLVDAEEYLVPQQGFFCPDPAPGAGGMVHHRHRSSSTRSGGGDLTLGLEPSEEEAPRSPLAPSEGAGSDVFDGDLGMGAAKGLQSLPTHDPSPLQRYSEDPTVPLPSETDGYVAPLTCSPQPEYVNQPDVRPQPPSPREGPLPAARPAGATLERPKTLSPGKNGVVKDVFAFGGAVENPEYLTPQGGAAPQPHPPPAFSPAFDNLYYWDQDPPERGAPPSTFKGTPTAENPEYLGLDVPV

[3] = SK-BR-3 cell growth inhibitors, pilot screen, 24 h, human (AID 572;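 active means viability at or below 10% of carrier control in both of two separate runs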;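 further: compound exposure lasted between 18 and 24 h rather than exactly 24 h; 100% = carrier-treated control wells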); conditions: SK-BR-3 viability, CellTiter-Glo luminescence, at 10 µM, stronger effect = lower value
[4] = HUVEC growth inhibition – cell-based, human, primary screen (AID 575;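 active means viability at or below 30% in both replicate assays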;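 further: 100% = median of untreated cell wells with 0.1% DMSO on each plate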); conditions: HUVEC proliferation, CellTiter-Glo luminescence, 72 h; at 10 µM; stronger effect = lower value
Summary of the method: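 Test system: primary human umbilical vein endothelial cells; medium: endothelial basal medium with 2% FBS plus growth supplements; dosing: 10 µM compound only; times: 72 h treatment at 37 °C; signal: CTG luminescence; read-out: % viability relative to median vehicle-well signal on each plate; control set: vehicle and MePR control wells; plate: 384-well, collagen-coated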

[5] = growth inhibitors of H69AR lung tumor, primary screen, human, duplicate replicates (AID 580;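 active means viability at or under a set limit in both replicates, limit being median viability minus 3 SD, cut at about 48% in these data, passing the limit was not always enough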;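 further: 100% = mean luminescence of untreated wells and 0% = no signal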); conditions: H69AR lung tumor cells viability, ATP luminescence, 72 h; at 10 µM; stronger effect = lower value
[6] = reversal of MRP1-mediated doxorubicin resistance, pilot screen, H69AR cells, doxorubicin co-treatment (AID 601); conditions: CellTiter-Glo, 72 h, at 10 µM; for differential viability (reversal): stronger effect = higher value
[7] = 384-well plate pilot, post-Golgi transport modulator project, inhibition of yeast transport mutant growth (AID 636; in the data active means inhibition above about 31%); conditions: absorbance 615 nm, about 18 h, stronger effect = higher value
[8] = growth suppression of yeast trafficking mutant, preliminary HTS, modulators of trafficking downstream of Golgi apparatus project, 1536-format plate, OD 615 nm (AID 637; in the data active means inhibition above about 30%); conditions: yeast transport mutant growth, absorbance 615 nm, 18 h; stronger effect = higher value
[9] = H69AR cells + 2 uM doxorubicin, measured here: viability with 2 uM doxorubicin, stronger effect = lower value
[10] = H69AR cells, compound alone cytotoxicity

Structure (SMILES) | viability [1] [%] | Her2 level [2] | viability [3] | viability [4] | viability [5] | differential viability (reversal) ([6]; H69AR cells + 2 uM doxorubicin) | viability [6, 9] [%] | viability [6, 10] [%] | inhibition [7] | inhibition [8]
Cc1cccc(N(C)C(=O)c2coc(=O)c3ccccc23)c1 | 85 | 81% (inactive) | 85% (inactive) | 82.9% (inactive) | 85.8% (inactive) | -2.86% (inactive) | 88.7 | 85.8 | -3.16% (inactive) | -1.64% (inactive)
C/C(N)=C(/C#N)C(=O)COC(=O)c1cc(S(=O)(=O)N2CCCCC2)ccc1C | 88.5 | 79.5% (inactive) | 88.5% (inactive) | 82.2% (inactive) | 95.8% (inactive) | 0.98% (inactive) | 94.8 | 95.8 | 0.38% (inactive) | -3.83% (inactive)
O=C(Nc1cccc(F)c1)N1CC=C(n2c(=O)[nH]c3ccccc32)CC1 | 111 | 86.5% (inactive) | 111% (inactive) | 93.4% (inactive) | 81.9% (inactive) | 5.16% (inactive) | 76.7 | 81.9 | -4.21% (inactive) | 0.91% (inactive)
COc1c2ccoc2nc2c(OC)c(OCC(O)C(C)(C)O)ccc12 (stereo not given) | 100 | 97.5% (inactive) | 100% (inactive) | 94.4% (inactive) | 95.4% (inactive) | 2.17% (inactive) | 93.2 | 95.4 | -2.8% (inactive) | 3.39% (inactive)
CC(=O)Nc1ccc(NC(=O)c2cc(C)nn2-c2ccccc2)cc1 | 84 | 116% (inactive) | 84% (inactive) | 89.5% (inactive) | 108% (inactive) | 12.7% (inactive) | 95.5 | 108 | 2.53% (inactive) | -7.9% (inactive)
CCOC(=O)c1cc2ccc(OC)c(OC)c2c(=O)s1 | 98.5 | 94% (inactive) | 98.5% (inactive) | 83.9% (inactive) | 83.5% (inactive) | -0.1% (inactive) | 83.6 | 83.5 | 0.78% (inactive) | -7% (inactive)
O=C1C2C3C=CC(C3=C3CCCCC3)C2C(=O)N1c1ccccc1 (stereo not given) | 131 | 89.5% (inactive) | 131% (inactive) | 103% (inactive) | 95.8% (inactive) | 1.16% (inactive) | 94.7 | 95.8 | -3.12% (inactive) | -2.06% (inactive)
O=C(Cn1ncc2c(=O)oc3ccccc3c21)Nc1nc2ccccc2s1 | 113 | 102% (inactive) | 113% (inactive) | 97.2% (inactive) | 102% (inactive) | 7.33% (inactive) | 94.9 | 102 | -8.08% (inactive) | -3.65% (inactive)
COc1ccc(NC(=O)c2oc3ccc(S(=O)(=O)N4CCC5(CC4)OCCO5)cc3c2C)cc1 | 87.5 | 90.5% (inactive) | 87.5% (inactive) | 39.4% (inactive) | 37.5% (active) | -5.32% (inactive) | 42.8 | 37.5 | 1.17% (inactive) | -14.8% (inactive)
Cc1[nH]n(C(N)=S)c(=O)c1C(c1ccccc1)C(C#N)C#N (stereo not given) | 96.5 | 152% (inactive) | 96.5% (inactive) | 70.8% (inactive) | 91.6% (inactive) | -0.72% (inactive) | 92.4 | 91.6 | 3.46% (inactive) | 20.2% (inactive)
N#CC(C(=O)Nc1ccc(Cl)c(Cl)c1)=C1Nc2ccccc2N1 | 90.5 | 72.5% (inactive) | 90.5% (inactive) | 36% (inactive) | 13.5% (active) | -10.8% (inactive) | 24.3 | 13.5 | -0.66% (inactive) | -1.61% (inactive)
CC1(C)CC(=O)C(C=NCc2ccc3c(c2)OCO3)=C(O)C1 | 104 | 95.5% (inactive) | 104% (inactive) | 96.6% (inactive) | 91.3% (inactive) | 5% (inactive) | 86.3 | 91.3 | 0.65% (inactive) | -4.92% (inactive)
COc1ccccc1OC(=O)c1ccc(SC)cc1OC | 83 | 88% (inactive) | 83% (inactive) | 98.4% (inactive) | 94.1% (inactive) | 2.65% (inactive) | 91.4 | 94.1 | 1.05% (inactive) | -5.97% (inactive)
O=C(O)c1ccccc1C(=O)Nc1ccccc1 | 121 | 124% (inactive) | 121% (inactive) | 103% (inactive) | 105% (inactive) | 12.1% (inactive) | 92.8 | 105 | -6.97% (inactive) | -2.13% (inactive)
COc1cc(C2c3c(n[nH]c3C)C(=O)N2c2ccc(C)cc2)ccc1O (stereo not given) | 113 | 73% (inactive) | 113% (inactive) | 88.9% (inactive) | 101% (inactive) | 3.7% (inactive) | 97 | 101 | -3.87% (inactive) | -2.3% (inactive)
COc1ccc(S(=O)(=O)NCCOc2ccccc2)cc1OC | 94 | 90.5% (inactive) | 94% (inactive) | 97.7% (inactive) | 91.5% (inactive) | -2.55% (inactive) | 94.1 | 91.5 | 6.76% (inactive) | 2.3% (inactive)
Cc1onc(-c2ccccc2)c1C(=O)N1CCN(C(=O)c2ccco2)CC1 | 98 | 98.5% (inactive) | 98% (inactive) | 101% (inactive) | 88.4% (inactive) | -2.1% (inactive) | 90.5 | 88.4 | -6.67% (inactive) | 5.32% (inactive)
Cc1c(NC(=O)c2ccc(COc3ccc4ccccc4c3)o2)c(=O)n(-c2ccccc2)n1C | 88.5 | 91% (inactive) | 88.5% (inactive) | 91.2% (inactive) | 99% (inactive) | 13.7% (inactive) | 85.3 | 99 | -5.47% (inactive) | -5.9% (inactive)
COc1ccccc1N1CCN(S(=O)(=O)CC23CCC(CC2=O)C3(C)C)CC1 (stereo not given) | 102 | 94% (inactive) | 102% (inactive) | 76.9% (inactive) | 84.5% (inactive) | 0.875% (inactive) | 83.6 | 84.5 | -0.52% (inactive) | -3.67% (inactive)
CCOC(=O)COc1ccc(S(=O)(=O)N2CCc3ccccc3C2)cc1 | 111 | 102% (inactive) | 111% (inactive) | 9.96% (active) | 96.7% (inactive) | 13.7% (inactive) | 83 | 96.7 | -1.97% (inactive) | 0.65% (inactive)
CCC(C(=O)Nc1ncccn1)(C(F)(F)F)C(F)(F)F | 86.5 | 99% (inactive) | 86.5% (inactive) | 95.7% (inactive) | 103% (inactive) | 8.62% (inactive) | 94.6 | 103 | 0.27% (inactive) | 0.82% (inactive)
CCOC(=O)CCNC(=O)Nc1ccc2nc(C)n(Cc3ccccc3Cl)c(=O)c2c1 | 87 | 110% (inactive) | 87% (inactive) | 92.9% (inactive) | 94.9% (inactive) | 7.92% (inactive) | 87 | 94.9 | -0.92% (inactive) | 1.67% (inactive)
O=C(CN1CCN(C2CCCCC2)CC1)Nc1ccccc1-c1ccccc1 | 90.5 | 61% (inactive) | 90.5% (inactive) | 91.4% (inactive) | 84.7% (inactive) | 7.96% (inactive) | 76.7 | 84.7 | -3.24% (inactive) | 1.9% (inactive)
C=CCSc1nc2c(c(=O)[nH]c(=O)n2C)n1CC | 78.5 | 74% (inactive) | 78.5% (inactive) | 85.7% (inactive) | 93.2% (inactive) | 7.82% (inactive) | 85.3 | 93.2 | -5.54% (inactive) | -3.11% (inactive)
Cc1nc(N2CCN(c3ncccn3)CC2)c2oc3ccccc3c2n1 | 85 | 106% (inactive) | 85% (inactive) | 83.9% (inactive) | 99.4% (inactive) | -11.8% (inactive) | 111 | 99.4 | -5.47% (inactive) | -2.06% (inactive)
O=C1c2ccccc2-c2nc3ncnn3c(-c3ccccc3)c21 | 93.5 | 105% (inactive) | 93.5% (inactive) | 103% (inactive) | 102% (inactive) | 8.68% (inactive) | 93.2 | 102 | 1.97% (inactive) | -3.45% (inactive)
CCCCc1ccc(NC(=O)COCC)cc1 | 110 | 94% (inactive) | 110% (inactive) | 92.1% (inactive) | 93.1% (inactive) | 7.21% (inactive) | 85.9 | 93.1 | -2.63% (inactive) | 5.08% (inactive)
COc1cccc(-c2cc(C(=O)N3CCCc4ccccc43)no2)c1 | 110 | 89.5% (inactive) | 110% (inactive) | 94.6% (inactive) | 92.4% (inactive) | 5.08% (inactive) | 87.4 | 92.4 | -6.49% (inactive) | -0.83% (inactive)
